B2: Bcl-w ΔC10 (C29S, A128E), His6-tagged recombinant (domain or fragment, UniProt Q92843 1-183, looked up)
chain: MATPASAPDTRALVADFVGYKLRQKGYVSGAGPGEGPAADPLHQAMRAAGDEFETRFRRTFSDLAAQLHVTPGSAQQRFTQVSDELFQGGPNWGRLVAFFVFGAALCAESVNKEMEPLVGQVQEWMVEYLETQLADWIHSSGGWAEFTALYGDGALEEARRLREGNWASVRTVLTGAVALGAL

Tests used:
[1] = test system: endogenous Bcl-w in HeLa cells; test: Drug-induced membrane association of endogenous Bcl-w, HeLa cells; format: cell-based; settings: 24 h, 1.0 μg/ml etoposide (VP16) or 10 nM staurosporine
Outline: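 HeLa cells were harvested 24 h after 50 Jm−2 UV, 1.0 μg/ml etoposide or 10 nM staurosporine. Lysis was in HMKEE buffer (Hepes pH 7.2) with 250 mM sucrose and 0.025% digitonin, 10 min on ice. Pellet (13,000 rpm, 2 min, 4°C) was solubilised in RIPA. Soluble and pellet fractions were immunoblotted for endogenous Bcl-w.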

Bcl-w in FDC-P1 cells = test: Damage-induced membrane association of Bcl-w, FDC-P1 cells; format: cell-based
Outline: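 FDC-P1 or FD/FLAG–Bcl-w cells were given 100 nM staurosporine, 10 Gy γ irradiation or IL-3 withdrawal, in some runs with 50 μM zVAD.fmk. Cells were lysed in HMKEE/250 mM sucrose/0.025% digitonin for 10 min on ice. Pellet (13,000 rpm, 2 min, 4°C) and soluble fractions were separated. Pellet was RIPA-solubilised, with or without alkali treatment, and immunoblotted for Bcl-w.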

FDC-P1 cells = test: Inhibition of apoptosis / cell survival; format: cell-based; settings: zVAD.fmk with death signals
[2] = molecular target: B2; test: SPR
[3] = molecular target: T1, L94ABH3, 26-mer Bim BH3 peptide with L94A (mouse, L94A (stands in the printed letters)); test: SPR
T1 peptide: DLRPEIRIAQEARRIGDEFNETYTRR

Bcl-w ΔC10 = molecular target: T2, Bcl-w ΔC10 (Homo sapiens, UniProt Q92843, A128E/C29S); test: Optical biosensor; format: binding
T2 sequence (Q92843 1-183 C29S/A128E limits assumed): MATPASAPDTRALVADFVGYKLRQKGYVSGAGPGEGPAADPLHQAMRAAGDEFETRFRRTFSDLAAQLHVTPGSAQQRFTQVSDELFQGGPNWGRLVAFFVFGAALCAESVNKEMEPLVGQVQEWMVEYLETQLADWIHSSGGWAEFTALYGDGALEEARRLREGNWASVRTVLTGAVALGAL

BimEL = test: Coimmunoprecipitation of Bcl-w constructs with BimEL; format: binding; settings: 35S-labeled lysates, 293T cells

Molecule: COc1cc([C@@H]2c3cc4c(cc3[C@@H](O[C@@H]3O[C@@H]5CO[C@@H](C)O[C@H]5[C@H](O)[C@H]3O)[C@H]3COC(=O)[C@H]23)OCO4)cc(OC)c1O [etoposide]
- membrane association of endogenous Bcl-w [1]: Damage signals trigger membrane association of endogenous Bcl-w in HeLa cells

Molecule: CN[C@@H]1C[C@H]2O[C@@](C)([C@@H]1OC)n1c3ccccc3c3c4c(c5c6ccccc6n2c5c31)C(=O)NC4 [staurosporine]
- membrane association of endogenous Bcl-w [1]: Damage signals trigger membrane association of endogenous Bcl-w in HeLa cells
- membrane association of endogenous Bcl-w, alkali-resistant (Bcl-w in FDC-P1 cells; FDC-P1 cells, 100 nM staurosporine): damage signals induce membrane association resistant to alkali treatment

Molecule: zVAD.fmk
- recruitment of Bcl-w to the membrane fraction with caspase inhibitor (Bcl-w in FDC-P1 cells; 50 μM zVAD.fmk plus death signals, FD/FLAG–Bcl-w cells): Bcl-w was still recruited into the membrane fraction in response to death signals
- delay of cell death (FDC-P1 cells): delayed cell death

B1: BimLΔC27 (recombinant BimL lacking its COOH-terminal hydrophobic 27 amino acids) (domain or fragment, mouse, UniProt O54918-2 1-113, looked up)
chain: MAKQPSDVSSECDREGGQLQPAERPPQLRPGAPTSLQTEPQDRSPAPMSCDKSTQTPSPPCQAFNHYLSAMASIRQSQEEPEDLRPEIRIAQELRRIGDEFNETYTRRVFAND
- binding result [2]: binds

Molecule: DLRPEIRIAQELRRIGDEFNETYTRR [wtBH3, 26-mer peptide spanning the BH3 domain of Bim]
- binding result [2]: binds

Molecule: B2
- fold reduction of binding against wtBH3 [3]: > 50 fold

B3: BimLΔC27: Purified recombinant BimL lacking its COOH-terminal hydrophobic 27 amino acids (protein)
chain: MAKQPSDVSSECDREGGQLQPAERPPQLRPGAPTSLQTEPQDRSPAPMSCDKSTQTPSPPCQAFNHYLSAMASIRQSQEEPEDLRPEIRIAQELRRIGDEFNETYTRRVFAND
modifications: left off: GST, end not stated, state not stated
- binding to Bcl-w (Bcl-w ΔC10): binds purified Bcl-w with high (nM) affinity

B4: Wild-type Bcl-w: prosurvival Bcl-2 family protein, expressed FLAG-tagged (protein)
chain: MATPASAPDTRALVADFVGYKLRQKGYVCGAGPGEGPAADPLHQAMRAAGDEFETRFRRTFSDLAAQLHVTPGSAQQRFTQVSDELFQGGPNWGRLVAFFVFGAALCAESVNKEMEPLVGQVQEWMVAYLETQLADWIHSSGGWAEFTALYGDGALEEARRLREGNWASVRTVLTGAVALGALVTVGAFFASK
modifications: left off: FLAG, N-terminal, kept
- binding to BimEL (BimEL): interacts avidly with Bim

Source: PMC2172834 (The Journal of Cell Biology, 2003)
